High-throughput results: PubChem, The Scripps Research Institute Molecular Screening Center
Hits are enriched below; roughly 1.5% of the tested compounds scored in any of these assays.
bovine MsrA act = bovine MsrA enzyme activators, primary screen, biochemical, absorbance, HTS | Methionine sulfoxide reductase A (Bos taurus) | purified bovine MsrA, absorbance read-out | activation, % at 10.6 µM | hit rate 0.3% among 360,000 | AID 602163, 2012; in the data active means activation above about 7.5%;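 further: 0% = vehicle and 100% = reference activator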
proCasp7 act = procaspase-7 activators, primary screen, counter-screen for procaspase-3 activator project, biochemical, absorbance, HTS, human; hit rate 0.093% among 330,000; recombinant procaspase-7, Ac-DEVD-pNA absorbance 405 nm; D23A/D198A/D206A triple mutant, cannot self-cleave; scale: DMSO 0, 5 µM enzyme 100; activation, % at 8.5 µM;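 active means percent activation above the screen-wide mean plus 3 SD, cut at about 25% in these data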
Target sequence (P55210 whole entry D23A/D198A/D206A): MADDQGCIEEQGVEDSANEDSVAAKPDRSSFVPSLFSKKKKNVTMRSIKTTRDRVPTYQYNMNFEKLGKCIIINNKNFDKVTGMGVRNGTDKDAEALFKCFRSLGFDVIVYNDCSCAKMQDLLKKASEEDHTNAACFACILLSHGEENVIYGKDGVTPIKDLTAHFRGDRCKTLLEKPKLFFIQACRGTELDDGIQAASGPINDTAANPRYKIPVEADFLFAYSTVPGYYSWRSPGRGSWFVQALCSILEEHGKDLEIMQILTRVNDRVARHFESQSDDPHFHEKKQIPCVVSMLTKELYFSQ
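Assay system – Uncleavable procaspase-7 mutant enzyme · Quantity – 2 µM procaspase-7 mutant as dispensed · Times – 1 h preincubation, 2 h reaction · Dosing – single nominal 8.5 µM compound dose, 0.8% DMSO final · Buffer or medium – Zinc-free 50 mM HEPES buffer, pH 7.4, with NaCl and Triton X-100 · Detection – Epi-absorbance of released pNA at 405 nm, two timepoints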
proCasp3 act = activators of human procaspase-3 D3A mutant, primary screen, biochemical, absorbance, PC-3 D3A mutant, single concentration. Caspase-3 (Homo sapiens), P42574. recombinant procaspase-3 D3A, Ac-DEVD-pNA absorbance 405 nm. activation, % at 8.5 µM. hit rate 0.11% among 330,000. AID 463141, 2010;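 active means activation above the mean of all tested compounds plus 3 SD, cut at about 21% in these data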;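 further: 0% = DMSO alone and 100% = DMSO wells spiked with extra 5 µM PC-3 D3A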
Target sequence (P42574 whole entry D9A/D28A/D175A): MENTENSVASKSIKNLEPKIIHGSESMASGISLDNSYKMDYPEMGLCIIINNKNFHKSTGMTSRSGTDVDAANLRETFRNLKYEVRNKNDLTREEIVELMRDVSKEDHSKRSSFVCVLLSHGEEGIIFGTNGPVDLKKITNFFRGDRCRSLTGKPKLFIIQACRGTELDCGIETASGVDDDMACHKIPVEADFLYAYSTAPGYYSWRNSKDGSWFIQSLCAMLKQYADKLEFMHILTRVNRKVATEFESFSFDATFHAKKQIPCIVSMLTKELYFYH
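Evaluation: percent activation relative to control range; Material: Procaspase-3 D3A mutant, all three cleavage aspartates alanine; Compound: single dose, 8.5 µM nominal compound, 0.8% DMSO; Replication: one well per compound; Signal: absorbance at 405 nm, 0 and 120 min; Schedule: 1 h preincubation plus 2 h reaction at 25 °C.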
Tb MetRS inh = T. brucei MetRS inhibitors, primary screen, biochemical, luminescence; methionyl-tRNA synthetase (Trypanosoma brucei brucei); purified T. brucei MetRS, ATP depletion, Kinase-Glo luminescence; inhibition, % at 11.9 µM; hit rate 0.4% among 360,000; AID 624268, 2012;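 active means inhibition above a per-plate cutoff of the control wells' mean inhibition plus 3 SD, cut at about 5.5% in these data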;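 further: 0% = DMSO wells median and 100% = median of wells with control inhibitor compound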
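Test system – parasite MetRS enzyme · Reagent – substrates ATP, L-methionine and bulk Escherichia coli tRNA · Doses – 11.9 µM compound single dose, 0.9% DMSO · Times – 15 min enzyme-compound preincubation, 2 h reaction, 10 min detection, 25 °C · Signal – Kinase-Glo luminescence, ATP depletion format · Controls – DMSO-only wells as low control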
MsrA inhibitor = bovine MsrA enzyme inhibitors, primary screen, biochemical, absorbance, HTS | purified bovine MsrA, absorbance read-out | inhibition, % at 15.5 µM | hit rate 0.75% among 360,000 | AID 651718, 2012; in the data active means inhibition above about 4.5%;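 further: 0% = vehicle wells with enzyme and 100% = reference inhibitor wells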
MsrA act confirm = bovine MsrA activators, retest, confirmation, biochemical, absorbance, HTS; shares compounds with bovine MsrA act; purified bovine MsrA, absorbance read-out; activation, % at 10.6 µM; hit rate 12% among 1,000; AID 602270, 2012; in the data active means activation above about 4%;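 further: enzyme coupled to thioredoxin and thioredoxin reductase with NADPH; 0% = vehicle wells and 100% = reference activator wells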
* marks the source's active call; other numbers are inactive results; . = no result shown.

SMILES | bovine MsrA act | proCasp7 act | proCasp3 act | Tb MetRS inh | MsrA inhibitor | MsrA act confirm
S=c1nc(-c2ccco2)[nH][nH]1 | 8.2* | -15.1 | -2.7 | -1.0 | -0.2 | 1.5
Cc1[nH]c2ccccc2c1CC(=O)Nc1ccc(Nc2cccnc2)c(-c2ccc(-c3ccccc3)cc2F)c1 | . | . | . | . | 1.6 | .
O=c1c2ccccc2sn1-c1ccccc1 | 12.4* | -25.2 | . | -1.1 | 1.3 | 13.1*
O=S1(=O)N[C@H](Cc2ccccc2)COc2cc(Br)ccc21 | . | . | . | . | 0.4 | .
Nc1ncnc2c1ncn2[C@@H]1O[C@H](CNCc2ccc(OCC(=O)Nc3ccccn3)cc2)[C@@H](O)[C@H]1O | -1.0 | 5.1 | 2.7 | 0.2 | -0.3 | .
O=C(NC(=O)c1cccc(Cl)c1)OC[C@@H]1CCCN2CCCCC12 (some centres undefined) | -3.5 | 14.3 | 3.3 | -0.7 | 0.0 | .
Cc1ccc(CNC(=O)c2ccc3c(=O)n(CC4CCCO4)c(=S)[nH]c3c2)cc1 (centres undefined) | -5.7 | 1.3 | 1.6 | -0.6 | -0.9 | .
CCOC(=O)c1ccccc1NC(=O)CSc1nnc(COc2ccccc2C)n1C | 9.0* | 12.6 | -1.8 | 0.2 | 1.6 | -1.8
O=C(Nc1ccc2c(c1)OCCO2)C(c1cc2ccccc2o1)N1CCN(C/C=C/c2ccccc2)CC1 (centres undefined) | 15.7* | . | . | 0.4 | -0.5 | -1.5
CCn1c(C)cc2c(c1=O)C(c1ccccc1)C(C(=O)OC)=C(N)O2 (centres undefined) | -4.8 | -12.6 | -4.8 | -0.3 | 0.4 | .
Cc1cccc(N(CC(=O)NC2CCCC2)C(=O)CCCC(=O)Nc2ccccn2)c1 | 7.7* | 7.0 | 7.9 | -0.4 | -1.1 | -0.4
Cc1ccccc1-n1sc2cc(F)ccc2c1=O | 14.6* | -28.3 | -24.1 | -0.3 | 0.8 | 9.7*
O=C(CNc1ccc2ccccc2c1)N/N=C/c1ccc([N+](=O)[O-])o1 | 8.3* | -23.3 | -14.1 | -0.5 | 2.2 | -0.8
N=C(N)Sc1nc(N2CCCCC2)nc(N2CCCCC2)n1 | -4.8 | -0.6 | -7.3 | -0.3 | -0.6 | .
C[C@@H]1CN(c2ccc(N3CCNC[C@H]3C)cc2C#N)C[C@H](C)O1 | . | . | . | . | -0.3 | .
CCOC(=O)Nc1sc2nc(C)cc(C)c2c1-n1cccc1 | -3.5 | 11.5 | -4.6 | -1.2 | 0.1 | .
CC1CC(=O)Nc2ccccc2N1S(=O)(=O)c1ccc(Cl)cc1 (centres undefined) | -2.0 | 10.6 | 1.4 | 0.1 | -1.1 | .
C[C@]12Cc3ccccc3C1CC1=N[C@@H](c3ccc(C(F)(F)F)cc3)O[C@@]13C[C@@H]2C(=O)N3Cc1ccncc1 (some centres undefined) | . | . | . | . | -0.2 | .
Cc1cc(/C=C(/C#N)c2nc3ccccc3[nH]2)c(C)n1-c1ccccc1C(=O)O | -1.7 | 0.0 | -16.6 | 2.5 | 1.6 | .
Cc1ccc(C(=O)NCC(=O)N2CCN(c3ncccn3)CC2)s1 | 9.2* | -7.6 | 2.3 | -0.6 | -1.0 | -0.4
COC(=O)c1cccc(OCC(O)Cn2ccnc2)c1 (centres undefined) | -0.6 | 16.1 | -3.5 | -0.6 | -0.7 | .
COC(=O)N(C)C[C@H]1OCc2cn(nn2)CCCC(=O)N([C@H](C)CO)C[C@@H]1C | . | . | . | . | 0.6 | .
CN1CCN(C(=O)CN(c2cccc(Cl)c2)S(=O)(=O)c2ccccc2)CC1 | 10.9* | 4.0 | 4.8 | -0.7 | -1.1 | -1.0
CCC1CCc2sc(C(=O)N(C)CC(=O)Nc3ccc(OC)cc3)cc2C1 (centres undefined) | 0.5 | 4.9 | -1.9 | -0.2 | 0.5 | .
CN(CCCC1CCCC1)C(=O)c1cc(COc2ccc(F)cc2F)on1 | 9.1* | 1.9 | -0.1 | -0.4 | -0.1 | 0.8
SMILES | bovine MsrA act | proCasp7 act | proCasp3 act | Tb MetRS inh | MsrA inhibitor | MsrA act confirm
COc1cc2c(cc1OC)C(c1ccc([N+](=O)[O-])cc1)NCC2 (centres undefined) | -3.3 | -7.1 | 1.7 | -0.7 | 1.1 | .
COC(=O)[C@]12C[C@H](CC(=O)NCCC(C)C)C(=O)N(CCC3=CCCCC3)C1=C[C@H](COCc1ccccc1)O[C@@H]2C | . | . | . | . | 0.9 | .
CCCN(C(=O)CCc1cn(CCC)c2ccccc12)c1ccc(Oc2cccnc2)cc1 | . | . | . | . | 0.6 | .
CC(=O)NC(Cc1ccccc1C)C(=O)NC1CCN(c2nnnn2-c2ccccc2)CC1 (centres undefined) | 11.6* | 0.3 | 3.0 | -0.4 | 0.7 | -0.8
COc1ccc(S(=O)(=O)Nc2cc(C)c(O)c(S(=O)(=O)c3ccccc3)c2)cc1 | 9.3* | 3.6 | -2.5 | -0.3 | -0.1 | 0.5
Cc1ccc(C(c2cc(Cl)c3cccnc3c2O)N2CCN(C)CC2)cc1 (centres undefined) | -5.3 | -11.5 | -7.1 | -0.3 | . | .
Cn1c(NCc2ccncc2)nc2cc(-c3ccsc3)sc2c1=O | -4.4 | . | . | 0.2 | 0.2 | .
CCC(CO)NCc1cc(OC)c(OCC(=O)NCCc2ccccc2)cc1Br (centres undefined) | 9.0* | -1.3 | 0.5 | -0.2 | 0.5 | -1.1
CC1(C)Oc2nc3ccccc3n2/C1=C\C#N | 8.0* | 5.5 | -4.9 | 0.3 | 0.2 | -1.8
CC(=O)N1N=C(c2ccc(C)cc2)CC1c1ccc2c(c1)OCO2 (centres undefined) | 8.0* | 4.8 | -1.7 | -0.3 | -0.5 | -0.7
COC(=O)C[C@@H]1CC[C@@H](NS(=O)(=O)c2cccc(OC)c2)[C@@H](CO)O1 | . | . | . | -1.2 | -0.6 | .
COc1ccc(C(=O)CSc2nc3ccccc3n2CC(=O)NC(C)(C)C)cc1 | 9.7* | -2.2 | 1.7 | -0.2 | 0.2 | -1.5
O=C(CN1C(=O)S/C(=C/c2cccs2)C1=O)N1CCCC1 | -4.8 | 8.4 | 12.6 | -0.5 | 2.5 | .
CC[n+]1ccc(C[n+]2ccccc2)c2ccccc21 | 10.5* | -6.5 | -10.6 | -0.2 | 1.1 | 1.4
COc1cc(NC(=O)c2cc(-c3cc(F)ccc3OC(C)C)n[nH]2)cc(OC)c1OC | 9.4* | . | . | -0.2 | 0.5 | -0.9
CC(=O)Nc1cccc(OCCCNC(=O)c2ccc(F)cc2)c1 | 9.0* | -8.4 | -0.9 | -0.1 | 1.1 | -0.2
COc1ccc(-c2csc(NC(=O)C3=COCCO3)n2)cc1OC | 10.5* | . | . | -0.2 | 0.1 | -2.3
NCCCCCc1nnc(SCc2ccc(Cl)c(Cl)c2)o1 | 8.3* | 9.2 | -2.5 | 1.1 | 0.2 | 1.2
Cc1ccc(CN2CCC=CS2(=O)=O)cc1 | . | . | . | . | -0.7 | .
CN(C)S(=O)(=O)c1ccc(/C(O)=C2/C(=O)C(=O)N(Cc3cccnc3)C2c2ccncc2)cc1 (centres undefined) | -12.7 | -17.6 | -3.0 | -1.1 | 2.1 | .
COc1cc2c(cc1OC)CN(c1ccc(F)cc1[N+](=O)[O-])CC2 | -7.1 | -0.2 | -5.4 | -1.3 | 1.7 | .
NC(=O)c1ccc(=O)n(Cc2ccc(F)c(F)c2)c1 | 8.0* | 7.6 | 7.3 | 0.2 | 0.2 | -0.7
